Data published in ChEMBL document CHEMBL4689842, “EUbOPEN Chemogenomics Library wave 1” (2021).
Where “and” joins values, the source holds several entries; their conditions need not be identical. Equal entries are not always repeated.

System: Fibroblast
Assay: Multiplex assay against human fibroblast
Assay type: toxicity, cell-based
Conditions: 10 µM, compound concentration 10 uM
Outline: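 Hoechst33342, BioTracker Green Microtubule Cytoskeleton Dye, MitoTracker Red and Annexin V Alexa Fluor 680 were added to live cells at seeding, and imaging on a CQ1 microscope at 37°C and 5% CO2 followed compound addition. Gating by CellPathfinder machine learning separated cells into Hoechst high-intensity objects or normal cells, then normal cells into healthy, pyknosed or fragmented nuclei, then pyknosed cells into mitotic or apoptotic. Per cents of healthy-nucleus cells are reported for the tubulin, mitochondrial-mass and membrane-permeability phenotypes.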

## Cc1sc2c(c1C)C(c1ccc(Cl)cc1)=N[C@@H](CC(=O)OC(C)(C)C)c1nnc(C)n1-2
12 h, replicate 1
  Population Apoptotic (%): 71% and 88%
  Population Fragmented Nuclei (%): 38% and 43%
  Population Healthy Nuclei (%): 48% and 40%
  Population Hoechst High Intensity Objects (%): 13% and 14%
  Population Membrane Permeable-Phenotype (%): 7% and 4%
  Population Mitochondria Different-Phenotype (%): 0%
  Population Mitotic Cells (%): 28% and 12%
  Population Normal (%): 86% and 85%
  Population Pyknosed Nuclei (%): 13% and 16%
  Population Tubulin-Different-Phenotype (%): 4% and 0%
  Total Cell Count: 368 and 183
12 h, replicate 2
  Population Apoptotic (%): 66%
  Population Fragmented Nuclei (%): 55% and 63%
  Population Healthy Nuclei (%): 39% and 31%
  Population Hoechst High Intensity Objects (%): 24% and 25%
  Population Membrane Permeable-Phenotype (%): 10% and 0%
  Population Mitotic Cells (%): 33%
  Population Normal (%): 75%
  Population Pyknosed Nuclei (%): 6% and 4%
  Total Cell Count: 132 and 92
24 h, replicate 1
  Population Apoptotic (%): 73%
  Population Fragmented Nuclei (%): 36% and 29%
  Population Healthy Nuclei (%): 47% and 59%
  Population Hoechst High Intensity Objects (%): 12% and 16%
  Population Membrane Permeable-Phenotype (%): 7%
  Population Mitochondria Different-Phenotype (%): 6%
  Population Mitotic Cells (%): 26%
  Population Normal (%): 87% and 83%
  Population Pyknosed Nuclei (%): 16% and 11%
  Population Tubulin-Different-Phenotype (%): 2% and 1%
  Total Cell Count: 183 and 320
24 h, replicate 2
  Population Apoptotic (%): 71% and 66%
  Population Fragmented Nuclei (%): 56% and 42%
  Population Healthy Nuclei (%): 31% and 49%
  Population Hoechst High Intensity Objects (%): 28% and 21%
  Population Mitochondria Different-Phenotype (%): 11% and 14%
  Population Mitotic Cells (%): 28% and 33%
  Population Normal (%): 71% and 78%
  Population Pyknosed Nuclei (%): 12% and 8%
  Population Tubulin-Different-Phenotype (%): 11%
  Total Cell Count: 81 and 91
